{"data": "Published values from different studies", "cell line": "A549", "read-out": "cell growth or viability", "note": "Lines come from different studies, so protocols differ."}
{"SMILES": "CCCCC(=O)Nc1ccc(-c2ccc3ncn(CCC)c(=O)c3c2)c(F)n1", "technique": "CCK-8", "time": "72 h", "endpoint": "IC50", "value": "> 10 µM"}
{"SMILES": "O=C(Nc1ccc(-c2cn(Cc3ccc(Br)cc3)nn2)cc1)Nc1ccccc1Br", "technique": "CCK-8", "concentration": "20 µM", "time": "72 h", "endpoint": "viability", "value": "77.3%"}
{"SMILES": "COc1ccc(NC(=O)Nc2cccc(-c3cn(Cc4ccc(C)cc4)nn3)c2)cc1", "technique": "CCK-8", "concentration": "20 µM", "time": "72 h", "endpoint": "viability", "value": "146%"}
{"SMILES": "O=C(Nc1cccc(-c2cn(Cc3ccc(Br)cc3)nn2)c1)Nc1ccccc1Br", "technique": "CCK-8", "concentration": "50 µM", "time": "72 h", "endpoint": "viability", "value": "70.9%"}
{"SMILES": "CCCCCCCCCCCCCCCCCCOc1ccc(CC(=O)OCCC[N+](C)(C)C)cc1", "technique": "SRB", "concentration": "10 µM", "endpoint": "inhibition", "value": "21.9%"}
{"SMILES": "O=C(NCc1cn(Cc2ccc(Br)cc2)nn1)Nc1ccc(Cl)cc1", "technique": "CCK-8", "concentration": "50 µM", "time": "72 h", "endpoint": "viability", "value": "97%"}
{"SMILES": "COc1ccc(NC(=O)NCc2cn(Cc3ccc(Cl)cc3)nn2)cc1", "technique": "CCK-8", "concentration": "50 µM", "time": "72 h", "endpoint": "viability", "value": "80.9%"}
{"SMILES": "CCCCCCCCCCCCCCCCCCOc1ccccc1CC(=O)OCC[N+](CC)(CC)CC", "technique": "SRB", "concentration": "10 µM", "endpoint": "inhibition", "value": "70.7%"}
{"SMILES": "O=C(Nc1cccc(F)c1)Nc1nc2cc(-c3ccc4ncn(Cc5ccccc5)c(=O)c4c3)ccc2s1", "technique": "MTT", "time": "72 h", "endpoint": "IC50", "value": "3.49 µM"}
{"SMILES": "COc1ccc2/c(=N/c3ccccc3NC(=O)N3CCOCC3)cc(-c3ccc4c(c3)OCCO4)oc2c1", "technique": "CCK-8", "concentration": "1 µM", "endpoint": "inhibition", "value": "2.09%"}
{"SMILES": "CCOc1ccc(-c2cc(C(=O)O)c(-c3ccc(Cl)cc3)o2)cc1", "technique": "MTT", "time": "48 h", "endpoint": "EC50", "value": "75 µM"}
{"SMILES": "N#CSCc1cc(=O)oc2cc(O)ccc12", "technique": "SRB", "endpoint": "GI50", "value": "5.8 µM"}
{"SMILES": "O=C(NCc1cn(Cc2ccc(Cl)cc2)nn1)Nc1ccc(Cl)cc1", "technique": "CCK-8", "concentration": "20 µM", "time": "72 h", "endpoint": "viability", "value": "61.7%"}
{"SMILES": "NCCCCC(=O)Nc1ccccc1/N=c1\\cc(-c2ccc3c(c2)OCO3)oc2ccccc12", "technique": "CCK-8", "concentration": "1 µM", "endpoint": "inhibition", "value": "3.56%"}
{"SMILES": "CCCCCC(=O)Nc1ccc(-c2ccc3ncn(CCCC)c(=O)c3c2)cn1", "technique": "CCK-8", "time": "72 h", "endpoint": "IC50", "value": "1.34 µM"}
{"SMILES": "O=C(NCc1cn(Cc2cccc(Cl)c2)nn1)Nc1ccc(Cl)cc1", "technique": "CCK-8", "concentration": "50 µM", "time": "72 h", "endpoint": "viability", "value": "79.5%"}
{"SMILES": "COc1cccc(NC(=O)Nc2nc3cc(-c4ccc5ncn(CCC6CCCCC6)c(=O)c5c4)ccc3s2)c1", "technique": "MTT", "time": "72 h", "endpoint": "IC50", "value": "1.27 µM"}
{"SMILES": "Cc1cccc(NC(=O)Nc2ccc(-c3ccc4ncn(Cc5ccccc5)c(=O)c4c3)cn2)c1", "technique": "CCK-8", "time": "72 h", "endpoint": "IC50", "value": "> 10 µM"}
{"SMILES": "N[C@@H](CO)C(=O)Nc1ccccc1/N=c1\\cc(-c2ccc3c(c2)OCO3)oc2ccccc12", "technique": "CCK-8", "concentration": "1 µM", "endpoint": "inhibition", "value": "-0.16%"}
{"SMILES": "CCCCCCCCCCCCCCCCCCOc1ccc(CC(=O)OCC[N+]2(C)CCCC2)cc1", "technique": "SRB", "concentration": "10 µM", "endpoint": "inhibition", "value": "2.78%"}
{"SMILES": "NCC(=O)Nc1ccccc1/N=c1\\cc(-c2ccc3c(c2)OCO3)oc2c(N)cccc12", "technique": "CCK-8", "concentration": "1 µM", "endpoint": "inhibition", "value": "-3.51%"}
{"SMILES": "CCCCCCCCCCCCCCCCCCOc1cccc(CC(=O)OCC[N+]2(C)CCCC2)c1", "technique": "SRB", "concentration": "10 µM", "endpoint": "inhibition", "value": "13.9%"}
{"SMILES": "COc1ccc(NC(=O)Nc2cccc(-c3cn(Cc4ccc(Cl)cc4)nn3)c2)cc1", "technique": "CCK-8", "concentration": "20 µM", "time": "72 h", "endpoint": "viability", "value": "147%"}
{"SMILES": "CCCCCC(=O)Nc1ccc(-c2ccc3ncn(CCC)c(=O)c3c2)cn1", "technique": "CCK-8", "time": "72 h", "endpoint": "IC50", "value": "0.17 µM"}
{"SMILES": "COc1ccc(NC(=O)NCc2cn(Cc3ccc(C)cc3)nn2)cc1", "technique": "CCK-8", "concentration": "20 µM", "time": "72 h", "endpoint": "viability", "value": "70.4%"}
{"SMILES": "CCCn1cnc2ccc(-c3ccc(NC(=O)CNCC)nc3)cc2c1=O", "technique": "CCK-8", "time": "72 h", "endpoint": "IC50", "value": "3.42 µM"}
{"SMILES": "O=C(Nc1ccc(Cl)cc1)Nc1nc2cc(-c3ccc4ncn(Cc5ccccc5)c(=O)c4c3)ccc2s1", "technique": "MTT", "time": "72 h", "endpoint": "IC50", "value": "> 20 µM"}
{"SMILES": "NCCC(=O)Nc1ccccc1/N=c1\\cc(-c2ccc3oc(N)nc3c2)oc2ccccc12", "technique": "CCK-8", "concentration": "1 µM", "endpoint": "inhibition", "value": "14.5%"}
{"SMILES": "CCCCn1cnc2ccc(-c3ccc(NC(=O)C4CCC4)nc3)cc2c1=O", "technique": "CCK-8", "time": "72 h", "endpoint": "IC50", "value": "3.93 µM"}
{"SMILES": "COc1ccc(NC(=O)Nc2ccc(-c3cn(Cc4ccc(C)cc4)nn3)cc2)cc1", "technique": "CCK-8", "concentration": "20 µM", "time": "72 h", "endpoint": "viability", "value": "67.9%"}
{"SMILES": "CCCCCCCCCCCCCCCCCCOc1cccc(CC(=O)OCC[N+](C)(C)C)c1", "technique": "SRB", "concentration": "10 µM", "endpoint": "inhibition", "value": "8.12%"}
{"SMILES": "Cc1c(Cl)c(=O)oc2cc(OCCCCSC#N)ccc12", "technique": "SRB", "endpoint": "GI50", "value": "13 µM"}
{"SMILES": "O=C(Nc1ccc(Cl)cc1)Nc1ccc(-c2cn(Cc3ccc(Cl)cc3)nn2)cc1", "technique": "CCK-8", "concentration": "20 µM", "time": "72 h", "endpoint": "viability", "value": "73.2%"}
{"SMILES": "CCCn1cnc2ccc(-c3ccc(NC(=O)CNC(C)C)nc3)cc2c1=O", "technique": "CCK-8", "time": "72 h", "endpoint": "IC50", "value": "> 10 µM"}
{"SMILES": "CCCCCCCCCCCCCCCCCCOc1ccccc1CC(=O)OCC[N+](C)(C)C", "technique": "SRB", "concentration": "10 µM", "endpoint": "inhibition", "value": "88.5%"}
{"SMILES": "O=C(NCc1cn(Cc2ccc(Br)cc2)nn1)Nc1ccccc1Br", "technique": "CCK-8", "concentration": "50 µM", "time": "72 h", "endpoint": "viability", "value": "91.5%"}
{"SMILES": "Cc1ccccc1Cn1cc(-c2cccc(NC(=O)Nc3ccc(F)cc3)c2)nn1", "technique": "CCK-8", "concentration": "50 µM", "time": "72 h", "endpoint": "viability", "value": "175%"}
{"SMILES": "Nc1nc2ccc(-c3c/c(=N\\c4ccccc4NC(=O)C4CCNC4)c4ccccc4o3)cc2o1 (centres unmarked)", "technique": "CCK-8", "concentration": "1 µM", "endpoint": "inhibition", "value": "22.7%"}
{"SMILES": "COc1ccc(NC(=O)Nc2ccc(-c3cn(Cc4cccc(Cl)c4)nn3)cc2)cc1", "technique": "CCK-8", "concentration": "20 µM", "time": "72 h", "endpoint": "viability", "value": "102%"}
{"SMILES": "NCC(=O)Nc1ccccc1/N=c1\\cc(-c2ccc3c(c2)OCO3)oc2c([N+](=O)[O-])cccc12", "technique": "CCK-8", "concentration": "1 µM", "endpoint": "inhibition", "value": "-2.29%"}
{"SMILES": "CCCCC(=O)Nc1ccc(-c2ccc3ncn(CC4CCC4)c(=O)c3c2)cn1", "technique": "CCK-8", "time": "72 h", "endpoint": "IC50", "value": "0.32 µM"}
{"SMILES": "COc1ccc(NC(=O)Nc2cccc(-c3cn(Cc4ccc(Br)cc4)nn3)c2)cc1", "technique": "CCK-8", "concentration": "50 µM", "time": "72 h", "endpoint": "viability", "value": "271%"}
{"SMILES": "NCCC(=O)Nc1ccc(/N=c2\\cc(-c3ccc4c(c3)OCO4)oc3ccccc23)cc1", "technique": "CCK-8", "concentration": "1 µM", "endpoint": "inhibition", "value": "-1.6%"}
{"SMILES": "O=C(Nc1ccc(-c2cn(Cc3ccc(Cl)cc3)nn2)cc1)Nc1ccccc1Br", "technique": "CCK-8", "concentration": "50 µM", "time": "72 h", "endpoint": "viability", "value": "107%"}
